Calls of active or inactive are those of the source.
Tests used:
Rattus norvegicus [1] = assay: Antinociceptive activity in Wistar rat pups assessed as paw-lifting at 10 mg/kg, ip administered 1 hr on postnatal day 7 prior to formalin challenge measured for 60 secs at 5 mins interval for 60 mins; type: functional, organism-based
Method in brief: (§1)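 Honokiol in corn oil (vehicle alone as control) given ip 1 h before intraplantar sc injection of 5% formalin (10 μL) or saline into the left forepaw. Recuperation behaviours (paw licking, lifting, flinching, rolling) scored for 60 s at 5 min intervals over 60 min. Phase I at 5 min, phase II tonic period 5−60 min. Blinded observers, n = 8 per group, mean ± SEM.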

Rattus norvegicus [2] = assay: Antinociceptive activity in Wistar rat pups assessed as flinching at 10 mg/kg, ip administered 1 hr on postnatal day 7 prior to formalin challenge measured for 60 secs at 5 mins interval for 60 mins; type: functional, organism-based; method in brief: as §1
Rattus norvegicus [3] = assay: Antinociceptive activity in Wistar rat pups assessed as rolling at 10 mg/kg, ip administered 1 hr on postnatal day 7 prior to formalin challenge measured for 60 secs at 5 mins interval for 60 mins; type: functional, organism-based; method in brief: as §1
Rattus norvegicus [4] = assay: Antinociceptive activity in formalin-induced Wistar rat pups pain model assessed as decrease in recuperation time at 10 mg/kg, ip administered 1 hr on postnatal day 7 prior to formalin challenge; type: functional; method in brief: as §1
Rattus norvegicus [5] = assay: Antinociceptive activity in formalin-induced Wistar rat pups pain model assessed as decrease in thermal hyperalgesia at 10 mg/kg, ip administered daily from postnatal day 4 to day 6 prior to formalin challenge followed by further compound administration every other day until postnatal day 17 to day 21 by hot plate test; type: functional, organism-based
Method in brief: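 Chronic severe pain model: 5% formalin (10 μL sc) or saline injected into each paw in sequence at 1 h intervals, daily P4−P6. Honokiol or corn oil ip before insult each day, then every other day until P21. Latency to jump on a 55 ± 2 °C hot plate, cutoff 30 s. Three readings at least 15 min apart averaged per animal. Blinded, mean ± SEM.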

Rattus norvegicus [6] = assay: Antinociceptive activity in formalin-induced Wistar rat pups pain model assessed as improved exploratory behavior at 10 mg/kg, ip administered 1 hr on postnatal day 7 prior to formalin challenge measured on postnatal day 21 by defensive withdrawal test; type: functional, organism-based
Method in brief: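 Defensive withdrawal at P21, during the dark cycle, after the neonatal formalin or saline insult with ip honokiol or corn oil. Habituation to the 50 × 50 × 50 cm open field for 10 min without the chamber. Animals then started in a dark chamber along the wall. Latency measured until all four paws were outside the chamber. Blinded, mean ± SEM.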

Rattus norvegicus [7] = assay: Toxicity in formalin-induced Wistar rat pups pain model assessed as change in exploratory behavior by measuring distance travelled at 10 mg/kg, ip administered 1 hr […] prior to formalin challenge measured for 5 mins on postnatal day 21 by open field test; type: organism-based; settings: in vivo
Method in brief: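 Open-field test at P21 during the dark cycle, 1 h after ip honokiol or corn oil. Rats explored a 50 × 50 × 50 cm box for 5 min under video tracking, and total distance travelled was calculated. n = 3 or 4 per group.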

Rattus norvegicus [8] = assay: Antinociceptive activity in formalin-induced Wistar rat pups pain model assessed as downregulation of c-Fos expression in hippocampus at 10 mg/kg, ip administered on postnatal day 7 measured after 3 days post formalin challenge by immunohistochemical staining assay relative to control; type: functional, organism-based
Method in brief: (§2)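 c-Fos immunohistochemistry on brain sections from P7 rats after the 3-day formalin or control protocol. Sections fixed in formalin, treated with 0.3% H2O2, blocked in 1% fish gel, then anti-c-Fos 1:500 for 24 h and biotinylated IgG. Six 20 μm sections ≥90 μm apart per animal, each with six random 20× fields counted. n = 6−8 per group.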

Rattus norvegicus [9] = assay: Antinociceptive activity in formalin-induced Wistar rat pups pain model assessed as downregulation of c-Fos expression in thalamus at 10 mg/kg, ip administered on postnatal day 7 measured after 3 days post formalin challenge by immunohistochemical staining assay relative to control; type: functional, organism-based; method in brief: as §2
Rattus norvegicus [10] = assay: Antinociceptive activity in formalin-induced Wistar rat pups pain model assessed as upregulation of substance P receptor expression in alveus at 10 mg/kg, ip administered 1 hr on postnatal day 7 prior to formalin challenge measured on postnatal day 21 by immunohistochemical staining assay relative to control; type: functional, organism-based
Method in brief: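 Substance P receptor immunostaining at P21, 14 days after the 3-day formalin or saline protocol with ip honokiol or corn oil. Sections fixed in formalin then cold methanol, 0.2% Triton under 3 min, 1% fish gel block 1 h, primary antibody 24 h, then secondary. Positive cells counted in the hippocampal alveus, mean ± SEM.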

Rattus norvegicus [11] = assay: Antinociceptive activity in Wistar rat pups assessed as paw-licking at 10 mg/kg, ip administered 1 hr on postnatal day 7 prior to formalin challenge measured for 60 secs at 5 mins interval for 60 mins; type: functional, organism-based; method in brief: as §1
Rattus norvegicus [12] = assay: Antinociceptive activity in formalin-induced Wistar rat pups pain model assessed as increased in discrimination ratio at 10 mg/kg, ip administered 1 hr on postnatal day 7 prior to formalin challenge measured on postnatal day 21 by novel object recognition test

## C=CCc1ccc(O)c(-c2ccc(O)c(CC=C)c2)c1 [HONOKIOL]
Rattus norvegicus [1]
  Activity: Active
Rattus norvegicus [2]
  Activity: Active
Rattus norvegicus [3]
  Activity: Active
Rattus norvegicus [4]
  Time: 30 min
Rattus norvegicus [5]
  Activity: Active
Rattus norvegicus [6]
  Activity: Active
Rattus norvegicus [7]
  Activity: 4000 mm
Rattus norvegicus [8]
  Activity: Active
Rattus norvegicus [9]
  Activity: Active
Rattus norvegicus [10]
  Activity: Active
Rattus norvegicus [11]
  Activity: Active
Rattus norvegicus [12]
  Activity: Active
